In general, solubility refers to the concentration that dissolves in the medium under given conditions. Read a high solubility as much dissolved substance. Usually IC50 stands for the concentration at which inhibition is half-maximal.

A short description of data set [1]: Solubility of the compound in Britton-Robinson buffer at pH 4 measured after 24 hrs. It counts as physicochemical. The method, boiled down: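 Solubility was measured in Britton-Robinson buffers spanning pH 2 to pH 8. Readings were taken after 12 h and 24 h and reported in mg/mL.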
For another data set, the target named is Kallikrein-1 (Homo sapiens, UniProt P06870). Description: Inhibition of human recombinant N-terminal His-tagged and enterokinase cleavage site-fused KLK1 (19 to 262 residues) expressed in baculovirus infected Sf9 insect cells using R110 labelled GSK3162232A as substrate measured at 30 secs interval for 5 mins by FLINT assay.
Chain of Kallikrein-1 (P06870 whole entry, the tested form may be a part): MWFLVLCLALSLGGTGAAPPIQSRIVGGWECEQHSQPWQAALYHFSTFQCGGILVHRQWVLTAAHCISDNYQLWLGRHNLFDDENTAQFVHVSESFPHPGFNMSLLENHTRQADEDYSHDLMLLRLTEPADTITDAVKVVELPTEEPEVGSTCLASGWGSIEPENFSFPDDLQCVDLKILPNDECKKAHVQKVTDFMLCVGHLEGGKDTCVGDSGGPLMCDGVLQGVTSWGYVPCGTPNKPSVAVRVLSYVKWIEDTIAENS
The target of data set [2] is T1, Suppressor of tumorigenicity 14 protein (Homo sapiens, UniProt Q9Y5Y6).
T1 sequence (Q9Y5Y6 whole entry): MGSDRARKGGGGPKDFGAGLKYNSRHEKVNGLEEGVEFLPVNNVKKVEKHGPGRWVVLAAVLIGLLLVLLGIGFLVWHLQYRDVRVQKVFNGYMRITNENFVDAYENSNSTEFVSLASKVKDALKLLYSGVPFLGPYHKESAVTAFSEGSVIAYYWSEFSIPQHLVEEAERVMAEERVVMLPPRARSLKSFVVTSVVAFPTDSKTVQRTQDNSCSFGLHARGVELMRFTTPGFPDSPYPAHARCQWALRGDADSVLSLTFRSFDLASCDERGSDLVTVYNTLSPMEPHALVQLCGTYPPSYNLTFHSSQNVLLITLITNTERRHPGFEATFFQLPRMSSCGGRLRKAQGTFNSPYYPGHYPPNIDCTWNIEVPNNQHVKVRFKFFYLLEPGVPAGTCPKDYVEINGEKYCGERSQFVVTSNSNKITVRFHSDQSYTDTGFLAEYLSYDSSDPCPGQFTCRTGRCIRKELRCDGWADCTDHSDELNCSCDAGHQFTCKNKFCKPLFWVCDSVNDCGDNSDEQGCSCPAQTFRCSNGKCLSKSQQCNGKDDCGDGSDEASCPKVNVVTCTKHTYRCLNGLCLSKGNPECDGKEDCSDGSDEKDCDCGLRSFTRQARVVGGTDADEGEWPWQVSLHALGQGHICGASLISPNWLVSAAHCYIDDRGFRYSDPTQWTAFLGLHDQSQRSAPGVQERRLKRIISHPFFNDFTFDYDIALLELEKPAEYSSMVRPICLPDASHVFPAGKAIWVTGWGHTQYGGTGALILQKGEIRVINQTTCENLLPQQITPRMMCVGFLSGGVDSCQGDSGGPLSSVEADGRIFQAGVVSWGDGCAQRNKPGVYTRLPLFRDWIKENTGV
Description: Inhibition of recombinant human N-terminal Met and 6-His-tagged matriptase (G596 to V855 residues) expressed in Escherichia coli using Boc-QAR-AMC as substrate incubated for 40 mins by FLINT assay.

The next data set concerns the target Kallikrein-7 (Homo sapiens, UniProt P49862). Briefly: Inhibition of recombinant human C-terminal 10-His-tagged KLK7 (Glu23 to His252 residues) expressed in mouse NS0 cells using 5-FAM-E-A-L-Y-L-V-S-G-C(5-TAMRA) as substrate incubated for 40 mins by FLINT assay.

Molecules are shown by their SMILES. A value given as a limit tells only on which side of the number the result lay.

Chain of Kallikrein-7 (P49862 whole entry): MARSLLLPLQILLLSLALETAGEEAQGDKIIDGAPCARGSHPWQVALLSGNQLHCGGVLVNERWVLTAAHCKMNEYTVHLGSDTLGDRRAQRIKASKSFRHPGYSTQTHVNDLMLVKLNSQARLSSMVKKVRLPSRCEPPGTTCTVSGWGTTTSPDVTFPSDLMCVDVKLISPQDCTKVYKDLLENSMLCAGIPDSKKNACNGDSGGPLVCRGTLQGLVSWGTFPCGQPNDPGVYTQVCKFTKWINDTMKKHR

With `Cl.N=C(N)c1ccc([C@H]2Cc3ccc(C(F)(F)F)cc3B(O)O2)cc1OCc1cccnc1`, the solubility at 24 h in data set [1] was > 9000 µg/mL. The half-maximal inhibitory concentration (IC50) on Kallikrein-1 is 251 nM; in data set [2], 1260 nM; on Kallikrein-7, 79400 nM.

Source of the values: ChEMBL document CHEMBL4396973, “Design and development of a series of borocycles as selective, covalent kallikrein 5 inhibitors” (Bioorg Med Chem Lett, 2019).
